# Activity calls are given as the source filed them.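 Rule for the calls, unless noted: active = fluorescence slope after compound addition differing from the mean of all screened samples at 99.7% confidence, in either direction; inactive = the rest.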
# Key:
# [1] = inhibitors of TNFa-induced NFkB p65 translocation, primary screen, imaging, HUVEC, MLSMR starter and 10KST1 sets (AID 438;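 active = inhibition above 20% together with a positive visual image hit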;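 note: compound added about 3h40 before a 20 min TNFalpha stimulation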;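 for inhibition: signal is the nuclear over cytoplasmic p65 intensity ratio per well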); details: HUVEC TNFa-induced p65 nuclear translocation; cell count: measured here: nuclei count (cytotoxicity indicator), at 2.08 µM; inhibition: at 2 µM, stronger effect = higher value, 0% TNFa-plus-vehicle, 100% no-TNFa wells
# [2] = endothelial E-selectin expression blockers – imaging, HUVEC, immunofluorescence, MLSMR starter and 10KST1 sets, primary screen (AID 487;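 active = visually confirmed hit in the image check and inhibition above 20%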;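 for inhibition: signal is fraction of cell area covered by stained E-selectin grains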;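 for nuclei count: 100% = median nuclei count of all wells on the same plate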); details: HUVEC TNFalpha-induced E-selectin immunofluorescence imaging, at 2 µM; inhibition: stronger effect = higher value; nuclei count: measured here: cell number, toxicity
# [3] = Primary imaging screen for DUSP6 inhibitors that restore phospho-Erk in transfected HeLa cells, chemical complementation (AID 609;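 active = compounds giving at least 50% inhibition in the cell-based MKP-3 phosphatase rescue imaging test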;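 for inhibition: phospho-Erk level distribution per well compared with pooled transfected vehicle control wells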); details: HeLa MKP-3 transfected, phospho-Erk imaging KS statistic, at 10 µM, cells stimulated with TPA for 15 min
# [4] = biological target: Dual specificity protein phosphatase 6 (Homo sapiens) (UniProt Q16828); test: as above; details: HeLa MKP-3 transfected, phospho-Erk imaging KS statistic; at 10 µM; stronger effect = higher value; cells stimulated with TPA for 15 min
# [5] = biological target: Voltage-gated potassium channel subunit beta-2 (Rattus norvegicus) (UniProt P62483); test: inhibitors of rat Kvbeta2 reductase activity – biochemical, NADPH fluorescence, primary screen (AID 622;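 active = fluorescence slope higher than the sample average by over 3 SD, cut at about -0.22 in these data, passing the limit was not always enough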;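 note: slope of raw intensity against log time taken from 70 to 1610 s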); details: recombinant KvBeta, 4-cyanobenzaldehyde reduction, at 10 µM, stronger effect = higher value
# [6] = biological target: Voltage-gated potassium channel subunit beta-2 (Rattus norvegicus) (UniProt P62483); test: enhancers of rat Kvbeta2 NADPH turnover – biochemical, NADPH fluorescence, primary screen (AID 623;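 active = NADPH fluorescence slope more negative than the mean of all samples by about 3 SD, 99.7% confidence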;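 note: fluorescence intensity change per second fitted from 20 to 320 s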); details: Recombinant KvBeta, NADPH fluorescence decrease slope, 10 min; at 10 µM; stronger effect = lower value
# [7] = biological target: Alpha-2C adrenergic receptor (Homo sapiens) (UniProt P18825); test: compounds altering alpha2C-coupled GIRK flux – cell-based, HEK293 alpha2C/GIRK1/2, thallium flux, primary screen (AID 624); details: thallium flux BTC fluorescence, at 10 µM, actives lie on both sides;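 note: slope of fluorescence ratio to pre-addition baseline per second over 15 to 24 s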
# [8] = inhibitors of larval lipid processing in zebrafish, primary screen, whole organism, PED6 fluorescence, gall bladder and intestine (AID 686;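 active = a full or partial loss of lipid-probe fluorescence in the fish gall bladder, intestine or both, judged by eye; inactive = no fluorescence loss, or compound toxic to the fish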;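 note: larvae 5 to 7 days old with five fish per well; signal comes from phospholipase A2 cleavage of quenched PED6 carried via bile; overnight exposure to compound and PED6 before scoring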); details: Zebrafish larvae PED6 lipid processing, fluorescence scoring; screened at 20 µM (by protocol)
# Summary of the method: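 Doses: 20 µM single dose. Test system: live zebrafish larvae aged 5-7 days, whole organism. Quantity: five larvae per well. Measured by: By-eye fluorescence microscopy. Reagent: ingested quenched lipid PED6 at 100 nM. Read-out: visual per-well fluorescence inhibition score. Times: overnight exposure of larvae to compound plus PED6.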
# [9] = loss of swimming-algae plug formation – whole organism, Chlamydomonas reinhardtii, WT vs cilia-less mutant, absorbance, 96-well, primary screen (AID 463189;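 active = inhibition at or above 50% relative to wild type and mutant plate controls; inactive = inhibition below 50%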;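 note: 0% = wild type cc124 cells in DMSO and 100% = ciliumless bld1 mutant cells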); details: Chlamydomonas reinhardtii gravitaxis, OD600 absorbance, 2 days; at 10 µM; stronger effect = higher value
# [10] = measured here: cell density z-score
# [11] = measured here: nuclear c-Myc green intensity z-score
# [12] = measured here: nuclear pErk red intensity z-score, stronger effect = higher value
# Sequence of Alpha-2C adrenergic receptor (Homo sapiens) (P18825 whole entry, looked up): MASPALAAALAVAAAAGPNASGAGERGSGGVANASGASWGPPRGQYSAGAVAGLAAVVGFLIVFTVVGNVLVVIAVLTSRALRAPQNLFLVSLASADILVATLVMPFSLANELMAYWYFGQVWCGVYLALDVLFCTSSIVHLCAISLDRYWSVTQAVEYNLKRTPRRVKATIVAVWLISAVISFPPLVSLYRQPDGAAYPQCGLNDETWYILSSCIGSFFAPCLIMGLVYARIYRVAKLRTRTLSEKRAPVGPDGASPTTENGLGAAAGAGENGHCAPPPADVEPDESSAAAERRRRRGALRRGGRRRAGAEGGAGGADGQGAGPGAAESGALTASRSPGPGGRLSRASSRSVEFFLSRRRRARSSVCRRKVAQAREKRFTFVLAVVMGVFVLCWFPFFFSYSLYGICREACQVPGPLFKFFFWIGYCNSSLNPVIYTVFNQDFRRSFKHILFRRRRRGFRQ
# Sequence of Dual specificity protein phosphatase 6 (Homo sapiens) (Q16828 whole entry, looked up): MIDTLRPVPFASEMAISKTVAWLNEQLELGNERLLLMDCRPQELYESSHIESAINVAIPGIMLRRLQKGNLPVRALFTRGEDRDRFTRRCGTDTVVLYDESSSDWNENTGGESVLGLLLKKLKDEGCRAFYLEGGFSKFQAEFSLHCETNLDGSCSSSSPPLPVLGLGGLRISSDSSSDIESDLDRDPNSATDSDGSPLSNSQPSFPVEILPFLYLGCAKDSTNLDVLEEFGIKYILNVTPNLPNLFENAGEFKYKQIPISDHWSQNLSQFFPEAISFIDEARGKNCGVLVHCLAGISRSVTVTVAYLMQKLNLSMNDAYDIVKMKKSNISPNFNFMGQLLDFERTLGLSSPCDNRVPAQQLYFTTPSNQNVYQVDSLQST
# Sequence of Voltage-gated potassium channel subunit beta-2 (Rattus norvegicus) (P62483 whole entry, looked up): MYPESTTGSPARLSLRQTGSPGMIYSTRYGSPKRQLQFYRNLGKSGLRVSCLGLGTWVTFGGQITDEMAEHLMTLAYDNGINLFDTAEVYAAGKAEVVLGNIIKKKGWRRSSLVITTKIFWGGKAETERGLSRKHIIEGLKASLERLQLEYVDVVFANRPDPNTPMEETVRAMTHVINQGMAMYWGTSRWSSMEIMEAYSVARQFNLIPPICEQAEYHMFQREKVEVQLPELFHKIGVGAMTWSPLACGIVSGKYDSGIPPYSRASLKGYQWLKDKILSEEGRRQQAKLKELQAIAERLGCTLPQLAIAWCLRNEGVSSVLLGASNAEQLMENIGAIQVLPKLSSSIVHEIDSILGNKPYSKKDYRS
Structure (SMILES),cell count [1],inhibition [1],inhibition [2],nuclei count [2] [%],"z-score [3, 10]","z-score [3, 11]","z-score [3, 12]",inhibition [4],fluorescence slope [5],NADPH fluorescence slope [6],slope [7],outcome [8],inhibition [9]
CN(C)CCNc1nc(-c2ccco2)c2c(c1C#N)CC(C)(C)OC2,621,-14.2% (inactive),-15.8% (inactive),164,-0.37,-0.517,0.864,1.48% (inactive),-0.34 (inactive),-5.5e-05 (inactive),0.00509 (inactive),inactive,17.6% (inactive)
CCCCCCc1cc2cc(C(=O)NC)c(=N)oc2cc1O,346,-2% (inactive),-68.8% (inactive),90.1,-0.814,2.52,-2.41,13.2% (inactive),-0.446 (inactive),-6.7e-05 (inactive),0 (inactive),inactive,-9.65% (inactive)
O=c1c(C=NCCCn2ccnc2)c(-c2ccccc2)[nH]n1-c1nc2ccccc2s1,579,-6.5% (inactive),-108% (inactive),132,1.34,-0.223,0.991,25.8% (inactive),-0.47 (inactive),-1.6e-05 (inactive),0.00444 (inactive),inactive,1.09% (inactive)
CCCCNC(=O)C(C#N)c1nc2ccccc2nc1N1CCN(Cc2ccc3c(c2)OCO3)CC1 (stereo unspecified),555,-0.5% (inactive),21.5% (inactive),145,-1.05,-1.11,1.27,15% (inactive),-0.362 (inactive),-1.5e-05 (inactive),0.00451 (inactive),inactive,12.9% (inactive)
CC(=O)c1cc(C#N)c(SCC(=O)C(C)(C)C)nc1C,620,-22.5% (inactive),43.4% (inactive),103,-0.699,-0.489,-0.711,-3.95% (inactive),-0.462 (inactive),-1.9e-05 (inactive),0.00715 (inactive),inactive,42.5% (inactive)
COC(=O)c1cc2c(=O)n3cccc(C)c3nc2n(Cc2cccnc2)c1=N,626,-15% (inactive),-113% (inactive),159,2.59,-0.798,-0.054,25.7% (inactive),-0.523 (inactive),-3.6e-05 (inactive),0.00531 (inactive),inactive,32.4% (inactive)
CCC(=O)Nc1cc(-c2nn(C)c(=O)c3ccccc23)ccc1N1CCCCC1,527,-10.5% (inactive),-20.7% (inactive),161,-0.258,-0.867,0.981,-3.5% (inactive),-0.373 (inactive),-2.2e-05 (inactive),0.00441 (inactive),inactive,25.8% (inactive)
CN=c1sc2ccccc2n1CC(O)COc1ccccc1 (stereo unspecified),462,-11% (inactive),-95.8% (inactive),204,-0.699,0.37,0.00223,-0.624% (inactive),-0.362 (inactive),-2.9e-05 (inactive),0.00426 (inactive),inactive,-3.38% (inactive)
Cc1nccn1-c1cc(C(C)C)c(C#N)c2nc3ccccc3n12,468,-22.6% (inactive),-68.2% (inactive),140,1.43,-0.347,-0.664,8.31% (inactive),-0.524 (inactive),-2.8e-05 (inactive),0.0063 (inactive),inactive,23% (inactive)
O=C1CC(c2ccco2)CC(O)=C1C=Nc1cc(Cl)ccc1O (stereo unspecified),416,-17% (inactive),-77.9% (inactive),152,-1.18,-0.564,1.32,1.04% (inactive),-0.386 (inactive),-5.2e-05 (inactive),0.00522 (inactive),inactive,17.7% (inactive)
Cn1nccc1C(=O)Nc1ccccc1C(=O)O,640,-1.2% (inactive),16% (inactive),170,1.93,-0.909,-0.448,11.4% (inactive),-0.449 (inactive),-0.000369 (inactive),0.00518 (inactive),inactive,15.5% (inactive)
Cc1ccc(S(=O)(=O)NC(=O)NCc2ccc3c(c2)OCO3)cc1,396,-2.3% (inactive),-36.4% (inactive),91.6,-0.395,0.582,-0.563,5.57% (inactive),-0.485 (inactive),-0.000226 (inactive),0.00482 (inactive),inactive,-10% (inactive)
COc1ccc(C(C)=O)cc1CSCCC(=O)O,513,-1.6% (inactive),-82.1% (inactive),175,1.45,-1.72,-4.2,-5.26% (inactive),-0.349 (inactive),1.8e-05 (inactive),0.00434 (inactive),inactive,0.764% (inactive)
CCCOc1ccc(N2C(=O)CC(N(Cc3ccc(S(N)(=O)=O)cc3)C(=O)CC)C2=O)cc1 (stereo unspecified),441,-4.6% (inactive),-308% (inactive),184,-0.613,0.516,0.905,-7.28% (inactive),-0.326 (inactive),1.9e-05 (inactive),0.00479 (inactive),inactive,2.36% (inactive)
COCCOC(=O)c1c(C)nc(SCC(=O)Nc2ccc(C)cc2)c(C#N)c1-c1ccco1,403,0.9% (inactive),-123% (inactive),124,1.33,0.851,-1.03,-2.59% (inactive),-0.446 (inactive),-8.7e-05 (inactive),0.00716 (inactive),inactive,7.49% (inactive)
COc1cc(C2NC(=O)NC(C)=C2C(=O)Nc2cccc(C)c2C)cc(OC)c1OC (stereo unspecified),566,-3.3% (inactive),-47.5% (inactive),183,0.296,0.344,-0.592,-2.91% (inactive),-0.35 (inactive),-1.5e-05 (inactive),0.00551 (inactive),inactive,-6.92% (inactive)
O=C(CN1C(=O)c2ccccc2C1=O)NCc1ccncc1,357,-6.8% (inactive),-60.9% (inactive),167,0.341,-1.51,1.76,-10.6% (inactive),-0.432 (inactive),-0.000133 (inactive),0.00529 (inactive),inactive,31% (inactive)
CC(NC(=O)OC(C)(C)C)C(=O)Oc1ccc2ccc(=O)oc2c1 (stereo unspecified),566,-16.8% (inactive),-178% (inactive),183,0.378,1.02,-0.959,28.6% (inactive),-0.0856 (inactive),-1.3e-05 (inactive),0.00547 (inactive),inactive,1.2% (inactive)
CC(C)OC(=O)CC1=NC(=O)CS1,693,-4% (inactive),-27.6% (inactive),175,-0.0687,-1.07,0.103,-0.624% (inactive),-0.423 (inactive),-4.2e-05 (inactive),0.00582 (inactive),inactive,-2.62% (inactive)
COc1cccc(-c2nn3c(-c4ccco4)nnc3s2)c1,611,-8.6% (inactive),16.8% (inactive),155,0.808,-0.226,-0.00224,2.92% (inactive),-0.406 (inactive),-0.000142 (inactive),0.00559 (inactive),inactive,-2.32% (inactive)
CCOCCN(C(=O)COC)c1cccc(OC)c1,368,4.6% (inactive),19.2% (inactive),124,0.00474,0.972,0.0482,-5.62% (inactive),-0.321 (inactive),1.5e-05 (inactive),0.00531 (inactive),inactive,-16.2% (inactive)
CC1(c2ccco2)NC(=O)NC1=O (stereo unspecified),665,-2.9% (inactive),-112% (inactive),160,-0.981,-0.00713,0.00425,-3.98% (inactive),-0.492 (inactive),-0.00016 (inactive),0.00442 (inactive),inactive,-5.4% (inactive)
Cc1cc(=O)oc(C)c1C(=O)NCCNC(=O)c1c(C)cc(=O)oc1C,496,-5.9% (inactive),-127% (inactive),140,0.642,-0.299,1.3,-14% (inactive),-0.534 (inactive),-3.6e-05 (inactive),0.0046 (inactive),inactive,-8.5% (inactive)
c1ccc(C2=Nn3c(nnc3-c3ccccn3)SC2)cc1,589,-10.9% (inactive),-79.3% (inactive),170,-0.434,1.46,1.25,-9.66% (inactive),-0.412 (inactive),-0.000132 (inactive),0.00684 (inactive),inactive,-6.13% (inactive)
CCCCNC(=O)N(C)c1nncnc1C(=O)NC,491,-10.8% (inactive),-190% (inactive),191,0.256,-0.788,0.32,-7.28% (inactive),-0.37 (inactive),-2.2e-05 (inactive),0.00552 (inactive),inactive,-1.96% (inactive)
COc1ccccc1N1C(=O)C2ON(c3ccccc3)C(c3ccc(N(C)C)cc3)C2C1=O (stereo unspecified),575,-8.3% (inactive),-66.7% (inactive),170,-2.24,0.301,1.93,-15% (inactive),-0.503 (inactive),-3e-05 (inactive),0.00352 (inactive),inactive,9.55% (inactive)
O=C1c2ccccc2C(=O)C1c1ccc2ccccc2n1,336,-17.4% (inactive),-56% (inactive),109,-0.111,-0.223,0.575,-7.28% (inactive),-0.43 (inactive),-2.4e-05 (inactive),0.00379 (inactive),inactive,-14.2% (inactive)

# — PubChem BioAssay
